# Where two headings read alike, the source gives them in different places.
# Tests used:
# [1] = Decomposition of polysulfanes with hydroxide ion, monitored by HPLC; assay type: physicochemical; conditions: 6A-F 2.5 mM, methanol/water 99.9:0.1, after 1 hr
# Outline: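 Test polysulfane mixture (2.5 mM) with acetanilide internal standard (0.25 mM) was treated with NaOH (0.625, 1.25, 1.875 or 2.5 mM) in methanol. After 1 h of equilibration, samples were analysed by reversed-phase C18 HPLC at 1 mL/min, rt, with UV at 254 nm. Elution used a methanol/water gradient of 15→95% methanol over 30 min, held 15 min.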
# [2] = Intrinsic solubility determination; assay type: physicochemical
# [3] = cited from earlier work
# PC3 (prostate) cells = experiment: Cell proliferation assay; assay type: cell-based, human
# Outline: (§1)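 DU145, PC3 and MDA-MB-231 lines only. Cells came from ATCC frozen stocks. PC3 was grown in F12K, DU145 and MDA-MB-231 in DMEM, all with 10% FBS plus penicillin/streptomycin. Equal cell numbers were seeded and held at 37 °C, 5% CO2 until log phase. Medium was then replaced with test compound (0–30 μM) for 48 h, then removed and plates frozen at -80 °C. After thawing to rt, CyQuant reagent was added and fluorescence read at 485/530 nm. Eight replicates per concentration; values are cell-number increase versus untreated controls, mean ± SE.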
# DU145 (prostate) cells = experiment: Cell proliferation assay; assay type: cell-based, human
# Outline: as §1
# [4] = system: MDA-MB-231 (breast) cells; experiment: Cell proliferation assay; assay type: cell-based, human
# Outline: as §1
# [5] = system: Jurkat (T-cell leukemia) cells; experiment: MTS cytotoxicity assay, Jurkat cells; assay type: cell-based; conditions: Homo sapiens, 24 h, read-out: IC50 Jurkat
# Outline: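 Jurkat line: cells were kept in RPMI-1640 with 10% fetal bovine serum and penicillin-streptomycin (100 U/mL / 100 μg/mL) at 37 °C, humidified 5% CO2. They were seeded at 2,000 cells/well in 96-well plates. After 24 h they were exposed to a range of test compound concentrations for […]. Growth was measured by MTS reagent with absorbance at 490 nm, expressed relative to compound-free controls, mean ± SE.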
# [6] = system: PC3, DU145, MDA-MB-231 and Jurkat cells; experiment: Antiproliferative activity against four human tumor cell lines; assay type: cell-based
# [7] = Ethanethiol-induced desulfuration; assay type: physicochemical
# [8] = room temperature, equilibrium time 24 h, average of three measurements
"Polysulfanes and elemental sulfur distribution (HPLC, internal standard = 100) ([1]; 0.25 hydroxide ion equivalents)","Polysulfanes and elemental sulfur distribution (HPLC, internal standard = 100) ([1]; 0.5 hydroxide ion equivalents)","Polysulfanes and elemental sulfur distribution (HPLC, internal standard = 100) ([1]; 0.75 hydroxide ion equivalents)","Polysulfanes and elemental sulfur distribution (HPLC, internal standard = 100) ([1]; 1.0 hydroxide ion equivalents)",Compound,further results
10.9,13.2,14.2,14.2,"COCCOCCOCCNC(=O)c1ccc2c(c1)SSS2 [Compound 6A, N-(2-(2-(2-Methoxyethoxy)ethoxy)ethyl)benzo[d][1,2,3]trithiole-5-carboxamide]",
3.0,2.8,4.7,1.6,"COCCOCCOCCNC(=O)c1ccc2c(c1)SSSSSSS2 [Compound 6E, N-(2-(2-(2-Methoxyethoxy)ethoxy)ethyl)benzo[h][1,2,3,4,5,6,7]heptathionine-9-carboxamide]",
362.4,289.2,222.9,163.9,"COCCOCCOCCNC(=O)c1ccc2c(c1)SSSSS2 [Compound 6C, N-(2-(2-(2-Methoxyethoxy)ethoxy)ethyl)benzo[f][1,2,3,4,5]pentathiepine-7-carboxamide]",Time of ethanethiol-induced desulfuration ([7]; in aqueous methanol): ~ 2 min; Time of ethanethiol-induced desulfuration ([7]; in benzene): 4 h

# The next lines start with the compound.
Compound,"Polysulfanes and elemental sulfur distribution (HPLC, internal standard = 100) ([1]; 0.25 hydroxide ion equivalents)","Polysulfanes and elemental sulfur distribution (HPLC, internal standard = 100) ([1]; 0.5 hydroxide ion equivalents)","Polysulfanes and elemental sulfur distribution (HPLC, internal standard = 100) ([1]; 0.75 hydroxide ion equivalents)","Polysulfanes and elemental sulfur distribution (HPLC, internal standard = 100) ([1]; 1.0 hydroxide ion equivalents)",further results
"[S] [Compound S8, Elemental sulfur]",12.3,23.1,26.7,32.4,"Fold lower solubility by comparison to 6A-F [2]: ~ 50 fold; Solubility in methanol [2, 8]: 330 ± 30 µg/mL; Solubility in water [2, 8]: 0.14 ± 0.02 µg/mL; Solubility in ethanol [3]: 510 µg/mL; Solubility in water [3]: 0.4 µg/mL"
"Sc1ccccc1S [1,2-Benzenedithiol]",,,,,"Effect on growth of PC3 cells (PC3 (prostate) cells; 48 h): stimulated the growth; IC50 PC-3 (PC3 (prostate) cells; 48 h incubation, 0–30 μM, 96-well plates): No effect; IC50 (DU145 (prostate) cells; Homo sapiens, DU-145, 48 h, read-out: IC50 DU145): > 30 µM; Inhibition of proliferation of DU145 cells (DU145 (prostate) cells; at concentrations of 10 μM and above, 48 h): ~ 40%; Effect on proliferation of MDA-MB-231 cells ([4]; 48 h): minimal effect; IC50 ([4]; Homo sapiens, MDA-MB-231, 48 h, read-out: IC50 MDA-MB-231): > 30 µM; IC50 [5]: 60 µM; Toxicity to the cancer cell lines (in words) [6]: nontoxic"
"COCCOCCOCCNC(=O)c1ccc2ssssssc2c1 [Compound 6D, N-(2-(2-(2-methoxyethoxy)ethoxy)ethyl)benzo[g][1,2,3,4,5,6]hexathiocine-8-carboxamide]",2.3,2.1,1.8,1.5,
"COCCOCCOCCNC(=O)c1ccc2c(c1)SSSSSSSSS2 [Compound 6F, N-(2-(2-(2-Methoxyethoxy)ethoxy)ethyl)benzo[j][1,2,3,4,5,6,7,8,9]nonathiacyclo-undecine-11-carboxamide]",2.1,3.7,3.8,3.1,

# — publication PMC3329777 (The Journal of Organic Chemistry, 2010)
